The results in this text go back to article PMC3743164 (Chemmedchem, 2013).

The subject of one assay is HepG2 cells. Kind of assay: HepG2 cytotoxicity assay. It counts as cell-based. To be noted: Homo sapiens, HepG2, 48 h, read-out: Ctox.: IC50 HepG2. The procedure, abridged:
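HepG2 cells were harvested while actively growing, with monolayers kept ≤50 % confluent, in Eagle's MEM with 10 % FBS, 1 % NEAA and 1 % penicillin/streptomycin. They were seeded at about 3000 cells per well (1.2×10^5 cells mL−1) onto predispensed test compound. Plates were incubated 48 h at 37 °C, 80 % humidity and 5 % CO2, equilibrated 30 min at room temperature, then developed with CellTiter-Glo for 10 min before luminescence reading.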

For another assay, the system named is M. tuberculosis H37Rv. Description: M. tuberculosis H37Rv inhibition assay. It counts as cell-based. The settings on record: Mycobacterium tuberculosis, read-out: MIC H37Rv.

≈ marks a conversion by molar mass, not a printed value.

In the case of `CO[C@H]1/C=C/O[C@@]2(C)Oc3c(C)c(O)c4c(O)c(c(/C=N/N5CCN(C)CC5)c(O)c4c3C2=O)NC(=O)/C(C)=C\C=C\[C@H](C)[C@H](O)[C@@H](C)[C@@H](O)[C@@H](C)[C@H](OC(C)=O)[C@@H]1C` [Rifampicin], in the assay with HepG2 cells, the 50% inhibitory concentration (IC50) (usually the midpoint of a concentration-inhibition curve) is more than 256 µM. Moreover, the MIC (commonly the lowest concentration that inhibits growth of the organism) in the assay on M. tuberculosis H37Rv is 0.02 µM (≈ 0.0165 µg/mL).
As to `NNC(=O)c1ccncc1` [Isoniazid], the IC50 in the assay on HepG2 cells is 207 µM. Also, the MIC with M. tuberculosis H37Rv is 1.8 µM (≈ 0.247 µg/mL).
